The results in this text go back to ChEMBL document CHEMBL2016474, “Structure-activity analysis and cell-based optimization of human galactokinase inhibitors” (ACS Med Chem Lett, 2011).

Active and inactive are the calls of the source. No cut-off for these calls is given here. Bounds are passed on as bounds.

The target in series [1] is T1, Galactokinase (Homo sapiens, UniProt P51570). Briefly: Inhibition of human […] at >50 uM after 30 mins by Kinase-GloTM assay. The procedure, abridged: (§1)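 GALK in vitro inhibition with IC50 determination; each value from three replicate measurements, given with standard deviation. Compounds not active below 50 μM recorded as exceeding that concentration.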

Series [2] has as its target T1, Galactokinase. Briefly: Inhibition of human galactokinase after 30 mins by Kinase-GloTM assay. The procedure, abridged: as §1
A short description of series [3]: Toxicity in human primary fibroblasts assessed as visible signs of lethality at 50 uM. The series is classed as cell-based. To be noted: fibroblast.
The target in series [4] is T1, Galactokinase. As to the kind of experiment: Inhibition of […] in human primary fibroblasts derived from GALT-deficient patients assessed as reduction in accumulation of gal-1P at 50 uM preincubated overnight prior galactose challenge measured after 4 hrs. Put shortly: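 Intracellular GALK inhibition in primary fibroblasts from classic galactosemia (GALT-deficient) patients. Compound given at 50 or 100 μM. Read-out is the percent reduction of cellular gal-1P accumulation.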

Series [5] in a line: Toxicity in human primary fibroblasts assessed as lethality at >= 50 uM within 1 hr. The format is cell-based. To be noted: fibroblast.
A short description of series [6]: Toxicity in human primary fibroblasts. The format is cell-based. To be noted: fibroblast.

T1 sequence (P51570 whole entry): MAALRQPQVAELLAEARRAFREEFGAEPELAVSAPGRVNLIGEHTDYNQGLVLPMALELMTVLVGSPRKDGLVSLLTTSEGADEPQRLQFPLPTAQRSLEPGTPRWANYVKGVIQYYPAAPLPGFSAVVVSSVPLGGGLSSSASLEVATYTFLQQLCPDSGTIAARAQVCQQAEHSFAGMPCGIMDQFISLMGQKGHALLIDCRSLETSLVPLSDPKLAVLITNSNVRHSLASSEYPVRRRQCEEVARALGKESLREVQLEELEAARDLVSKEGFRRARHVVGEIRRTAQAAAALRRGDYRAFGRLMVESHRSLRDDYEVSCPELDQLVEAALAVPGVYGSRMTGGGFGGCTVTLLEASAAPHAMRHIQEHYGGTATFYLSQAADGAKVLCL

As to `CSC1=C(C#N)C(=O)NC(c2ccc(Cl)cc2Cl)S1` (stereo not given), in series [1], the inhibition entry is “inactive”.

As for `N#CC1=C(SCc2ccc(O)cc2)SC2(CCC(C(=O)O)CC2)NC1=O` (stereo not given), the inhibition result in series [1] was “inactive”.

In series [2], `N#CC1=C(SCc2ccccc2)SC(c2ccc(O)cc2O)NC1=O` (stereo not given) had an IC50 of 1.2 µM.

`N#CC1=C(SCc2cccc(N3CCOCC3)c2)SC(c2ccc(O)cc2)NC1=O` (stereo not given): the Activity result in series [3] was “Non-toxic”. For the same molecule, half-maximal inhibition in series [2] (IC50) was put at 2.4 µM. Also, in series [4], the inhibition entry is “inactive”.

On to `CC1(C)NC(=O)C(C#N)=C(SCc2ccccc2)S1`, for which the inhibition entry in series [1] was “inactive”.

For the molecule `N#CC1=C(SCc2cccc(N3CCOCC3)c2)SC(c2ccc(O)c(O)c2)NC1=O` (stereo not given), in series [3], the Activity entry is “Non-toxic”. Besides, the half-inhibitory concentration (IC50) in series [2] is 1.2 µM. In addition, the inhibition in series [4] was found to be 16%.

Turning to `CSC1=C(C#N)C(=O)NC(c2ccccc2O)S1` (stereo not given), in series [2], the inhibition result is “Active”.

On to `N#CC1=C(SCc2ccccc2)SC(c2cc(O)ccc2O)NC1=O` (stereo not given), for which half-maximal inhibition in series [2] (IC50) required 0.7 µM.

For the molecule `CC1NC(=O)C(C#N)=C(SCc2ccccc2)S1` (stereo not given), the inhibition entry in series [1] was “inactive”.

As for `CC(=O)Oc1ccc(C2NC(=O)C(C#N)=C(SCc3ccccc3)S2)cc1OC(C)=O` (stereo not given), in series [5], the Activity entry is reported as “Toxic”.

On to `CCCCSC1=C(C#N)C(=O)NC(c2ccccc2O)S1` (stereo not given), for which the inhibition entry in series [1] was “inactive”.

For the molecule `N#CC1=C(SCc2cccc(N3CCOCC3)c2)SC(c2cc(O)ccc2O)NC1=O` (stereo not given), the IC50 in series [2] turned out to be 0.9 µM. The inhibition result in series [4] is “inactive”.

Consider `N#CC1=C(SCc2ccccc2)SC(c2ccc(O)c(O)c2)NC1=O` (stereo not given), for which the Activity result in series [6] is reported as “Toxic”.

With `N#CC1=C(SCc2ccccc2)SC(c2ccc(C(=O)O)cc2)NC1=O` (stereo not given), the inhibition entry in series [2] is “Active”.

On to `N#CC1=C(SCc2ccccc2)SCNC1=O`, for which the inhibition entry in series [1] was “inactive”.

Take `N#CC1=C(SCc2ccccc2)SC(c2ccc3c(c2)OCO3)NC1=O` (stereo not given): the IC50 in series [2] stood at 22.5 µM.

In series [2], `N#CC1=C(SCc2ccccc2)SC(c2cccc(O)c2)NC1=O` (stereo not given) returned an IC50 of 50 µM.

In the case of `COc1ccc(C2NC(=O)C(C#N)=C(SCc3ccccc3)S2)cc1` (stereo not given), in series [2], the IC50 is over 50 µM.

Molecule `N#CC1=C(SCc2ccccc2)SC(c2ccc(O)cc2)NC1=O` (stereo not given) returned a half-maximal inhibitory concentration (IC50) in series [2] of 1.8 µM.

Turning to `N#CC1=C(SCc2ccccc2)SC(c2ccccc2O)NC1=O` (stereo not given), half-maximal inhibition in series [2] (IC50) was put at 12 µM.
